Assay outcomes (PubChem BioAssay)
An excerpt weighted towards active compounds, which were near 2.4% of everything screened.
Rtt109 Vps75: C. albicans Rtt109 histone acetyltransferase inhibition; Q5AAJ8; purified Rtt109/Vps75, ThioGlo CoA-SH fluorescence, 4 h; inhibition, % at 34.9 µM; hit rate 0.16% among 330,000;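 active = inhibition of at least 50% in every replicate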
Target sequence (Q5AAJ8 whole entry, looked up): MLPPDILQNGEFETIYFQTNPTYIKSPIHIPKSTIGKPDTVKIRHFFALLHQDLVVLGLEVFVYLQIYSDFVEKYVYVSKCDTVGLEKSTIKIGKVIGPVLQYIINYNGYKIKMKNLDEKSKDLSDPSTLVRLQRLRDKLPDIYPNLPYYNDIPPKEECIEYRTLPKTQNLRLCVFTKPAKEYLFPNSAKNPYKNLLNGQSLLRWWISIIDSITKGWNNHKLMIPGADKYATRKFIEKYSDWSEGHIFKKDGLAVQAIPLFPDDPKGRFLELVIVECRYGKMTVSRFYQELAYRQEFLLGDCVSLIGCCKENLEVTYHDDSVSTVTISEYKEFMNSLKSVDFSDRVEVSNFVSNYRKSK
HIV Env fusion: inhibitors of HIV Env-mediated cell fusion | HeLa-JRFL Env/CEM21 cell fusion, luciferase | inhibition, % at 12.3 µM | hit rate 1.1% among 360,000 | AID 651610;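 active = mean replicate inhibition score of at least 50 and every replicate individually at or above 50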;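 also: 0% = plate neutral controls and 100% = maraviroc near 300 nM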
Cneo AK release: Cryptococcus neoformans lysis via adenylate kinase release; C. neoformans lysis, adenylate kinase release luminescence, 4 h; normalised: neutral wells 0, clomiphene wells 100; lysis activity, % at 15 µM; hit rate 0.2% among 360,000; AID 651654;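 active = mean lysis activity across replicates of at least 80%, whatever share of replicates individually reach that level; inactive = mean lysis activity below 80%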
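Signal: Adenylate kinase release luminescence | Assay system: Log-phase Cryptococcus neoformans yeast cells | Input: Cells at 5 × 10^6 per mL | Buffer or medium: Fresh YPD growth medium | Compound: Single dose | Schedule: Static 4 h at 37 °C with compound, 1 h detection | Controls: Clomiphene | Read-out: Luminescence rise reflecting yeast cell lysis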
dFosB activator: activators of mouse delta FosB homodimer. P13346. purified delta FosB, TAMRA-CDK5 oligo fluorescence polarization; percent of positive-control signal above neutral wells. activation, % at 25 µM. hit rate 0.99% among 340,000. AID 493131;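 active = mean activation above about 17%, with every replicate also reaching it, limit read from the data, passing the limit was not always enough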
Target sequence (P13346 whole entry, looked up): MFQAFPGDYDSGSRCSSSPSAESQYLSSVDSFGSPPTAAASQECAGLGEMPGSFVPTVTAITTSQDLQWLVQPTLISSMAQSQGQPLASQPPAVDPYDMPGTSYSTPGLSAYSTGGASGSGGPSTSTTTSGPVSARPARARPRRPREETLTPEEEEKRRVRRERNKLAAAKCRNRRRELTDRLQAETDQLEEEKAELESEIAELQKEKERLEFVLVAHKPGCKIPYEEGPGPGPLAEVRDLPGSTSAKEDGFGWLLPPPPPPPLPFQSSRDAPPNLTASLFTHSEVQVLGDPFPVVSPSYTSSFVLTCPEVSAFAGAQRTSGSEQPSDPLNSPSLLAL
miR-122 sensor: blocks miR-122 activity in Huh7 sensor cells; Huh7 miR-122 Renilla luciferase sensor, 48 h; neutral wells = 0, positive control = 100; activation (reporter increase), % at 12.5 µM; hit rate 0.3% among 340,000; AID 602342;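 active = mean replicate activation score at least 90 and every replicate individually at or above 90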;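 also: higher luciferase means less miR-122 activity so hits act as miR-122 inhibitors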
INS-1E GSIS act: GLuc luminescence reporter in INS-1E cells, primary screen for activators of glucose-dependent secretion of insulin; INS-1E GLuc reporter insulin secretion, 2-3 h; hit rate 0.61% among 370,000; activation, % at 16.6 µM;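 active = lowest replicate activation of at least 40%, so every replicate reaches that level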;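 also: 0% = median of neutral control wells and 100% = median of IBMX positive control wells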
* marks the source's active call; other numbers are inactive results; ? = inconclusive; . = no result given; [ ] = remark or other dose.

SMILES | Rtt109 Vps75 | HIV Env fusion | Cneo AK release | dFosB activator | miR-122 sensor | INS-1E GSIS act
O=C(Nc1ccc(F)cc1)N[C@H]1CC[C@H](CCNS(=O)(=O)c2cccc(Cl)c2)O[C@H]1CO | . | 18[16.7 µM] | -2 | . | . | -11
O=C1CCN(c2ncccc2[N+](=O)[O-])CC1 | -2 | -6 | . | -5 | . | 16
CC(C)(C)c1cc(N)n2nc(C(C)(C)C)cc2n1 | 53* | 0 | . | 3 | . | 6
CCC(=O)N1[C@@H]2c3cccc(=O)n3C[C@@H]2[C@@H](CO)[C@@H]1C(=O)N[C@@H](C)c1ccccc1 | . | . | . | . | . | -2
Cc1ccccc1-c1ccc([C@@H]2[C@H](CO)N3C(=O)CN(C(=O)c4ccncc4)C[C@@H]23)cc1 | . | . | . | . | . | 7
NC(N)=N/N=C/c1ccccc1 | 12 | 1 | . | -3 | . | .
CO[C@H](CN(C)S(=O)(=O)c1ccc(Cl)cc1)[C@@H](C)CN(C(=O)Nc1ccccc1F)[C@H](C)CO | . | . | -1 | . | . | -17
O=C(CC(C(=O)N1CCc2ccccc21)n1ccnc1)NCc1cccnc1 (configuration not stated) | 5 | -42 | 0 | 1 | 1 | 8
Cn1cc(Br)c(C(=O)Nc2sc3c(c2C(N)=O)CCCC3)n1 | 5 | -42 | -13 | -8 | -3 | 11
CC(C)N1CCc2c(sc(NC(=O)c3ccc([N+](=O)[O-])o3)c2C(N)=O)C1 | 13 | 106* | -3 | 5 | -6 | -31
Nc1c(S(=O)(=O)c2ccccc2)cnc2c(-c3ccc(F)cc3)cnn12 | 10 | 68* | -2 | 4 | -7 | .
CCc1ccc(/C=C2/SC(=S)N(CC(=O)Nc3nc4ccccc4s3)C2=O)cc1 | -4 | . | 5 | 28* | -3 | .
C[C@@H]1CN([C@@H](C)CO)C(=O)c2cc(NC(=O)c3ccncc3)ccc2O[C@H]1CN(C)Cc1ccncc1 | . | 67*[16.7 µM] | -5 | . | 8[16.7 µM] | -4
COc1ccc(-c2nn(Cc3ccccc3)cc2C(=O)N2CCN(c3ncccn3)CC2)cc1 | -5 | 20 | -2 | -15 | 31 | -13
COc1cc2c(cc1OC)CN(C(=O)Cc1ccccc1)CC2 | -5 | -3 | 0 | -4 | -2 | 63*
C/C=C/c1ccc2c(c1)O[C@H](CN(C)C)[C@@H](C)CN([C@H](C)CO)S2(=O)=O | . | 8[16.7 µM] | 55 | . | 8[16.7 µM] | 8
Cc1ccc(C(=O)CC(=O)c2cccc(F)c2)c(O)c1 | 3 | 61* | -2 | -4 | 4 | .
COC(=O)C1=C(C)N(Cc2ccccc2)C(=NCCc2ccccn2)N[C@H]1c1cccc(C(F)(F)F)c1 | 9 | 80* | 27 | -10 | -7 | -6
CC(C)C[C@@]12C(=O)N(c3cccc(Cl)c3)C(=O)N1[C@H](c1ccc(Br)cc1)[C@@H]1C(=O)N(C(C)(C)C)C(=O)[C@@H]12 | 0 | 91* | 0 | 3 | 0 | -10
CCCNC(=O)C[C@@H]1CC[C@H]2[C@@H](COC[C@H](O)CN2Cc2ccc(Cl)c(Cl)c2)O1 | . | . | 2 | . | -3[16.7 µM] | -6
C[C@@H]1CN([C@H](C)CO)C(=O)c2cc(-c3ccncc3)cnc2O[C@@H]1CN(C)C(=O)c1ccncc1 | . | -24[16.7 µM] | -4 | . | 3[16.7 µM] | 18
COc1ccc(C(=O)N2CCN(c3ccc([N+](=O)[O-])c(NCCc4ccc(OC)c(OC)c4)c3)CC2)cc1 | -1 | 77* | -2 | -5 | -15 | -46
COc1cc(CN2CC3(CCN(C(=O)CN4CCOCC4)CC3)c3c(n(C)c4cc(OC)ccc34)[C@H]2CO)cc(OC)c1 | . | 3[16.7 µM] | . | . | . | 1
CCc1ccccc1NC(=O)CN(C)S(=O)(=O)c1ccc(-c2ccc(=O)[nH]n2)s1 | 0 | 0 | -2 | 0 | -5 | -10
COc1cc(CSc2nnnn2-c2ccc(C)cc2)cc(OC)c1OC | 14 | 95* | -1 | -11 | -4 | .
SMILES | Rtt109 Vps75 | HIV Env fusion | Cneo AK release | dFosB activator | miR-122 sensor | INS-1E GSIS act
O=S(=O)(NCc1ccccc1)c1ccc(S(=O)(=O)N(Cc2cccs2)CC2CCCO2)cc1 (configuration not stated) | 3 | 61* | -2 | 9 | 21 | 12
CCOC(=O)C1=C(CSc2nc3ccccc3s2)NC(=O)NC1c1ccc(OC)cc1 (configuration not stated) | 13 | 73* | . | -13 | . | .
CN(C)CC(=O)N1CC2(C1)[C@H](c1ccccc1)[C@H](CO)N2S(=O)(=O)c1ccccc1 | . | . | . | . | . | 9
C[C@H]1CN([C@@H](C)CO)C(=O)c2cc(-c3ccc(F)cc3)cnc2O[C@@H]1CN(C)CC1CCCCC1 | . | -5[16.7 µM] | 90* | . | 7[16.7 µM] | 8
Cc1cc(C)c2c(=O)n(CC(=O)Nc3ccc(Cl)cc3)sc2n1 | . | -3 | . | 0 | . | 8
COc1ccc2nc(C)cc(Sc3nc4ccccc4s3)c2c1 | 5 | 58* | -1 | -14 | -6 | -13
Cc1ccccc1-c1ccc2c(c1)O[C@H](CN(C)C(=O)Nc1ccc(C(F)(F)F)cc1)[C@H](C)CN([C@@H](C)CO)S2(=O)=O | . | 56*[16.7 µM] | 55 | . | -14[16.7 µM] | -8
COc1ccccc1-c1cn(CC[C@H]2CC[C@H](NC(=O)c3cnccn3)[C@H](CO)O2)nn1 | . | . | 0 | . | . | 1
CNc1nc(Nc2ccccc2)nc(OCC(F)(F)F)n1 | 14 | -5 | -1 | -1 | . | 76*
CC(=O)Nc1nc2cc3c(cc2s1)OCCO3 | -7 | -6 | -4 | 3 | . | -1
CCN(C1CCCCC1)S(=O)(=O)c1ccc(S(=O)(=O)NCc2ccncc2)cc1 | -3 | 81* | 8 | -20 | 8 | -24
C[C@H](CO)N1C[C@H](C)[C@H](CN(C)Cc2ccc(C(F)(F)F)cc2)OCCCC[C@H](C)Oc2ccc(NC(=O)NC3CCCCC3)cc2C1=O | . | 72*[16.7 µM] | 1 | . | -10[16.7 µM] | -21
CCN1C(=O)[C@H]2[C@H]3CN=C(SCC4CC4)N3[C@@](Cc3ccccc3)(C(=O)OC)[C@H]2C1=O | ? | 30 | 3 | 4 | . | -4
C[C@H]1CN([C@@H](C)CO)C(=O)c2cccc(NC(=O)c3cnccn3)c2O[C@H]1CN(C)Cc1ccc(C(F)(F)F)cc1 | . | 19[16.7 µM] | 4 | . | 16[16.7 µM] | -1
Nc1cc(=O)[nH]c(SCCSc2ccc(F)cc2)n1 | -4 | 66* | 0 | 8 | -9 | 5
O=S(=O)(c1ccc(F)cc1)N1CC[C@@H]2[C@@H](CO)Nc3ccc(Br)cc3[C@@H]21 | . | . | 5 | . | -1[16.7 µM] | -23
C[C@H]1CCCCO[C@H](CN(C)Cc2ccncc2)[C@@H](C)CN([C@@H](C)CO)C(=O)c2cc(NC(=O)c3ccccc3)ccc2O1 | . | 16[16.7 µM] | 0 | . | 6[16.7 µM] | 2
CCCc1cc(C(=O)NCCc2ccccc2)no1 | -6 | 1 | -1 | 5 | 0 | .
Clc1ccc(/C=C\c2nccc3c2[nH]c2ccccc23)cc1 | 5 | -21 | . | 27* | . | 5
Cc1cccn2c(=O)nc(SCC(=O)N3CCCCC3)nc12 | 2 | 5 | . | 1 | . | 43*
O=C(O)CSCC(=O)Nc1ccc(C2CCCCC2)cc1 | 1 | 98* | 2 | 2 | -17 | 5
